Experimental data as given in ChEMBL document CHEMBL3525903 (Drug Metab Dispos, 2013).
pIC50: −log10 of the molar value.

Legend:
Assay type in all cases: ADME, cell-based
[1] = tested on: P-glycoprotein; experiment: Permeability assessed as human P-glycoprotein-mediated of transport of basolateral to apical side expressed in pig LLC-PK1 cells by Transwell experiment/liquid scintillation counting
[2] = tested on: P-glycoprotein; experiment: Permeability assessed as human P-glycoprotein-mediated active membrane transport by measuring basolateral to apical side expressed in pig LLC-PK1 cells by Transwell experiment/liquid scintillation counting; settings: read-out: permeability
[3] = target: T1, Organic anion transporter 3 (Homo sapiens, UniProt Q8TCC7); experiment: Inhibition of OAT3 (unknown origin) expressed in HEK293 cells assessed as reduction of [3H]E-sul substrate uptake by liquid scintillation counting
T1 sequence (Q8TCC7 whole entry): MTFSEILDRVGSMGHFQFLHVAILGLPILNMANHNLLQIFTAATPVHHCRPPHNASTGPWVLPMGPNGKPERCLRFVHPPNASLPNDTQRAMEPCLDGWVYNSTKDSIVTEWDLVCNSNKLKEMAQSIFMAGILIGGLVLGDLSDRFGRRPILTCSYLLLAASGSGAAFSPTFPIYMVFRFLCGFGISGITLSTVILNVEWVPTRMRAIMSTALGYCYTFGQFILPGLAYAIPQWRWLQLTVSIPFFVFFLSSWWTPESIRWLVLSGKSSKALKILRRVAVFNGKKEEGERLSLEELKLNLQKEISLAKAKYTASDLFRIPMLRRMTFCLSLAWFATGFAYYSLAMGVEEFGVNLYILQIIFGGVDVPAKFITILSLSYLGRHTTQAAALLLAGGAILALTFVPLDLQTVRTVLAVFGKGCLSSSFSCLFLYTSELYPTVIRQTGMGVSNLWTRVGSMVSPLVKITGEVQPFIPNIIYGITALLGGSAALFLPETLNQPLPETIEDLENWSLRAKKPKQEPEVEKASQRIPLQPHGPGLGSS

[4] = target: T2, Broad substrate specificity ATP-binding cassette transporter ABCG2 (Homo sapiens, UniProt Q9UNQ0); experiment: Inhibition of human BCRP expressed in MDCK2 cells assessed as reduction of [3H]E-sul substrate transport up to 100 uM by liquid scintillation counting; settings: mdck-ii
T2 sequence (Q9UNQ0 whole entry): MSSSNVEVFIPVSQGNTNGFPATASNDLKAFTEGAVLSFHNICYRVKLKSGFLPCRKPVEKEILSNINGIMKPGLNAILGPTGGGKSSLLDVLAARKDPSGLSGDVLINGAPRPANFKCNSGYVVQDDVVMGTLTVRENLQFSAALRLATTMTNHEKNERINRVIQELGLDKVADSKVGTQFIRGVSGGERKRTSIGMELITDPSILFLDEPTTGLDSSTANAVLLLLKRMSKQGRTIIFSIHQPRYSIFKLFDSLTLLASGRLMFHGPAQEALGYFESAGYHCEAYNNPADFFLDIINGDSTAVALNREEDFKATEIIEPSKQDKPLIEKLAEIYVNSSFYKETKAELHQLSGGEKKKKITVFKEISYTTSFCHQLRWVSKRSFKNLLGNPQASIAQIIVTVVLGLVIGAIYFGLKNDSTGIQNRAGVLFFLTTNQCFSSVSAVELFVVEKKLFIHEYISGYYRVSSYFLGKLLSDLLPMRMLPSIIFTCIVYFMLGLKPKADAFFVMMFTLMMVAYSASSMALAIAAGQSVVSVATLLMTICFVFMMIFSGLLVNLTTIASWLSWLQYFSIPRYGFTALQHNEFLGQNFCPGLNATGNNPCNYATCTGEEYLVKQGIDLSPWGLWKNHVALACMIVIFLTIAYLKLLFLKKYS
Summary of the method: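 Membrane vesicles made from MDCKII cells expressing BCRP or MRP2, and from parental cells (1 μg/μL protein). Run in Tris-sucrose buffer, pH 7.4, with 10 mM MgCl2, creatine phosphokinase and ATP, or AMP as control. Substrates: 0.035 μM [3H]E-sul for BCRP, 2 min; 0.033 μM [3H]E217βG for MRP2, 5 min; both at 37 °C. Stopped ice-cold, filtered, and counted by scintillation.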

[5] = target: T3, Solute carrier family 22 member 6 (Homo sapiens, UniProt Q4U2R8); experiment: Inhibition of OAT1 (unknown origin) expressed in HEK293 cells assessed as reduction of [3H]PAH substrate uptake at 100 uM by liquid scintillation counting; settings: hek293, 100 µM
T3 sequence (Q4U2R8 whole entry): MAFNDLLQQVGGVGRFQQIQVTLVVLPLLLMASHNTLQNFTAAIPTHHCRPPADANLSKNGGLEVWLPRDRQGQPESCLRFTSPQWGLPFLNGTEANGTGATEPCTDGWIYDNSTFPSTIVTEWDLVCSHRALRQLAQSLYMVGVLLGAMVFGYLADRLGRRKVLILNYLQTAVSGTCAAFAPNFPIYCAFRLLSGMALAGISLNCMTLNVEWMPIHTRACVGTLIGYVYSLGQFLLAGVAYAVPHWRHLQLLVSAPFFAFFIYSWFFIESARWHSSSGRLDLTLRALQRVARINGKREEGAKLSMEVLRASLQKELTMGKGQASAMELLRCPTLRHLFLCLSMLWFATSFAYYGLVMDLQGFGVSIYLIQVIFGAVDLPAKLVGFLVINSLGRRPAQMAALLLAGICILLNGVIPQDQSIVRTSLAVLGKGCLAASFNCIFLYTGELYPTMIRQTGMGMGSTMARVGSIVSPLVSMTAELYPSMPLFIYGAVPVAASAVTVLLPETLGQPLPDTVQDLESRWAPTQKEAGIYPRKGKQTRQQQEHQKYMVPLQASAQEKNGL
Summary of the method: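 HEK293 cells transiently transfected with OAT, OATP or OCT plasmid (FuGENE6; 24 h, then 24 h more with sodium butyrate), or stable OCTN1/OCTN2 lines; vector-transfected cells as control. Washed, preincubated 15–60 min at 37 °C in modified Krebs-Henseleit/25 mM HEPES buffer. Uptake of radiolabelled substrate, 100 µM inhibitor. Cells lysed in NaOH and counted by scintillation; counts normalised to medium radioactivity and Lowry protein; vector uptake subtracted.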

For CC#CCn1c(N2CCC[C@@H](N)C2)nc2c1c(=O)n(Cc1nc(C)c3ccccc3n1)c(=O)n2C [LINAGLIPTIN], the Km [1] was 154 µM, the Papp B→A [2] was 27.4 ×10⁻⁶ cm/s and the pIC50 [3] was < 4.00. For the same molecule, the “inhibition (INH)” value [4] was 24.7% and the “inhibition (INH)” value [5] was 1.07%.
